14 compounds from PubChem BioAssay can be followed below.

Test [1] can be described thus: hit retest on RPL19A-GFP reporter strain – cell-based, S. cerevisiae, flow cytometry, cherry picks, mother/daughter gates, confirmation (AID 2270;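 active = GFP response below 50% of the DMSO control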). The settings on record: 3 h, at 10 µM, stronger effect = lower value, 100 = same GFP as DMSO wells. Background: In flow cytometry, cells or beads pass a laser one at a time.
Test [2] in a line: yeast TOR pathway reporter LAP4-GFP change – cell-based, cherry picks, flow cytometry, mother/daughter gates, confirmation (AID 2271;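 active = GFP response above 150% of the DMSO control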;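 also: ratio of sample to DMSO plate mean so 100% equals DMSO level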). The settings on record: S. cerevisiae LAP4-GFP strain, 3 h, at 10 µM, stronger effect = higher value, 100 means same as DMSO control. Summed up: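 Measured by: GFP by flow cytometry. Test system: GFP-fusion yeast strain. Input: yeast cells seeded at OD600 of 0.2. Timing: 30 °C, 3 h compound incubation, rotating. Buffer or medium: synthetic complete medium for yeast. Benchmarks: DMSO-only negative wells, rapamycin 400 ng/mL positive wells. Compound: 10 µM single dose.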

Test [3] in a line: TOR pathway reporter MEP2-GFP, retest of hits – S. cerevisiae, flow cytometry GFP, cherry picks, confirmation (AID 2272;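 active = GFP response above 150% of the DMSO control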;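 also: ratio of well signal to plate DMSO mean so 100% equals DMSO level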). The conditions noted are these: S. cerevisiae MEP2-GFP strain, 3 h, at 10 µM, stronger effect = higher value.
A short description of test [4]: yeast AGP1-GFP fluorescence change, single-dose – cell-based, flow cytometry, S. cerevisiae, cherry picks, confirmation (AID 2273).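 Also: median GFP channel fluorescence over the whole cell population gate.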 The settings on record: S. cerevisiae AGP1-GFP strain, 3 h, at 10 µM.
The nature of test [5]: TOR pathway CIT2 reporter hit retest – S. cerevisiae, GFP fusion, cherry picks, mother/daughter gates, confirmation (AID 2274). The conditions noted are these: S. cerevisiae CIT2-GFP strain, flow cytometry, 3 h, at 10 µM, stronger effect = higher value.
Where [6] appears, read: measured here: daughter cell gate.
Where [7] appears, read: measured here: mother cell gate.
[8] abbreviates: measured here: daughter cell gate response.
Setting [9] is: measured here: mother cell gate response.

The source made the active and inactive calls.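 The calls were made as follows, unless noted: active = GFP response above 150% of the DMSO level; inconclusive = fewer than 70 events counted for a yeast strain; inactive = the rest.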

In the case of `CCOc1ccc(N2C(=O)CC(Sc3ncccn3)C2=O)cc1` (centres undefined), the GFP response vs DMSO was 98.2% (inactive) in test [1], 98.4% in test [1] (setting [6]), 99.2% in test [1] (setting [7]) and 100% (inactive) in test [3]. Moreover, the GFP response relative to DMSO in test [2] is 97.9% (inactive); in test [2] (setting [8]), 97.6%; in test [2] (setting [9]), 98.3%. Also, the GFP response, % of DMSO in test [4] is 101% (inactive); in test [5] it was 104% (inactive); in test [5] (setting [6]), 105%; in test [5] (setting [7]) it was 104%.
In the case of `COc1ccc(C(=O)Nc2c(N)nc[nH]c2=O)cc1`, the GFP response vs DMSO was 102% (inactive) in test [1], 99.3% in test [1] (setting [6]), 99% in test [1] (setting [7]) and 105% (inactive) in test [3]. In addition, the GFP response relative to DMSO in test [2] is 97% (inactive); in test [2] (setting [8]) it was 97.5%; in test [2] (setting [9]), 97.3%. In addition, the GFP response, % of DMSO in test [4] was 103% (inactive); in test [5] it was 105% (inactive); in test [5] (setting [6]), 103%; in test [5] (setting [7]), 102%.
Turning to `Cc1nc(Sc2ccccc2)c(C#N)c(C)c1[N+](=O)[O-]`, the GFP response vs DMSO in test [1] is 98.2% (inactive); in test [1] (setting [6]), 99.4%; in test [1] (setting [7]) it was 96.6%; in test [3] it was 109% (inactive). In addition, the results for the GFP response relative to DMSO in test [2], in test [2] (setting [8]) and in test [2] (setting [9]) were 94.1% (inactive), 92.8% and 91.9%, respectively. In addition, the GFP response, % of DMSO in test [4] was 88.4% (inactive); in test [5], 115% (inactive); in test [5] (setting [6]) it was 117%; in test [5] (setting [7]), 113%.
Consider `Cc1cccc(C)c1NC(=O)c1nc(S(=O)(=O)Cc2ccccc2)ncc1Cl`, for which the GFP response vs DMSO is 97.1% (inactive) in test [1], 96.4% in test [1] (setting [6]), 95.8% in test [1] (setting [7]) and 101% (inactive) in test [3]. For the same compound, the GFP response relative to DMSO in test [2] was 102% (inactive); in test [2] (setting [8]), 101%; in test [2] (setting [9]) it was 101%. Moreover, the GFP response, % of DMSO was 102% (inactive) in test [4], 94.4% (inactive) in test [5], 92.3% in test [5] (setting [6]) and 93.8% in test [5] (setting [7]).
For the compound `COc1ccc(/C=N\NC(=O)c2cc(OCC(F)(F)F)ccc2OCC(F)(F)F)cc1`, the GFP response vs DMSO in test [1] was 93.7% (inactive); in test [1] (setting [6]), 97.9%; in test [1] (setting [7]) it was 94%; in test [3] it was 102% (inactive). In addition, the GFP response relative to DMSO in test [2] was 96.7% (inactive); in test [2] (setting [8]) it was 97.6%; in test [2] (setting [9]), 98.3%. The GFP response, % of DMSO is 94.8% (inactive) in test [4], 98.3% (inactive) in test [5], 99.1% in test [5] (setting [6]) and 95% in test [5] (setting [7]).
Turning to `CN1Cc2sc(NC(=S)NC(=O)c3ccccc3)c(C#N)c2CC1(C)C`, the GFP response vs DMSO in test [1] was 99.5% (inactive); in test [1] (setting [6]) it was 99.8%; in test [1] (setting [7]), 100%; in test [3] it was 133% (inactive). For the same compound, the GFP response relative to DMSO in test [2] was 109% (inactive); in test [2] (setting [8]) it was 104%; in test [2] (setting [9]), 111%. Also, the GFP response, % of DMSO was 106% (inactive) in test [4], 109% (inactive) in test [5], 109% in test [5] (setting [6]) and 110% in test [5] (setting [7]).
As for `N#Cc1cc([N+](=O)[O-])c(-n2nnc3ccccc32)c([N+](=O)[O-])c1`, the GFP response vs DMSO was 92.8% (inactive) in test [1], 94.7% in test [1] (setting [6]), 88.8% in test [1] (setting [7]) and 90.5% (inactive) in test [3]. Moreover, the GFP response relative to DMSO in test [2] is 172% (active); in test [2] (setting [8]), 149%; in test [2] (setting [9]), 184%. For the same compound, the GFP response, % of DMSO in test [4] was 98.2% (inactive); in test [5] it was 100% (inactive); in test [5] (setting [6]), 99.2%; in test [5] (setting [7]), 93.2%.
As for `O=C(Nc1nnc(-c2ccccc2Cl)o1)c1ccc(S(=O)(=O)N2CCCCCC2)cc1`, the GFP response vs DMSO was 100% (inactive) in test [1], 98.6% in test [1] (setting [6]), 99.8% in test [1] (setting [7]) and 101% (inactive) in test [3]. Further, the figures for the GFP response relative to DMSO in test [2], in test [2] (setting [8]) and in test [2] (setting [9]) were 97% (inactive), 97.5% and 96.2%, respectively. In addition, the GFP response, % of DMSO is 95.1% (inactive) in test [4], 97.3% (inactive) in test [5], 93.8% in test [5] (setting [6]) and 98.1% in test [5] (setting [7]).
Consider `CCn1c(=O)c(C(=O)Nc2ccsc2C(=O)OC)c(O)c2ccccc21`, for which the GFP response vs DMSO in test [1] was 103% (inactive); in test [1] (setting [6]), 101%; in test [1] (setting [7]), 103%; in test [3], 96.8% (inactive). Also, the GFP response relative to DMSO was 93.1% (inactive) in test [2], 92.6% in test [2] (setting [8]) and 94.1% in test [2] (setting [9]). Also, the GFP response, % of DMSO in test [4] was 103% (inactive); in test [5], 100% (inactive); in test [5] (setting [6]), 99.2%; in test [5] (setting [7]) it was 101%.
`Cc1nnc(N2C(=O)c3cccc4cccc(c34)C2=O)s1`: the GFP response vs DMSO in test [1] is 94.9% (inactive); in test [1] (setting [6]), 93.3%; in test [1] (setting [7]), 94.4%; in test [3], 106% (inactive). Moreover, the values for the GFP response relative to DMSO in test [2], in test [2] (setting [8]) and in test [2] (setting [9]) were 96.5% (inactive), 94.4% and 96.4%, respectively. Further, the GFP response, % of DMSO in test [4] was 100% (inactive); in test [5], 101% (inactive); in test [5] (setting [6]) it was 101%; in test [5] (setting [7]), 102%.
Regarding `CCCc1[nH]nc2c1C(c1cccc(OC)c1)C(C#N)=C(N)O2` (centres undefined), the GFP response vs DMSO in test [1] was 103% (inactive); in test [1] (setting [6]) it was 101%; in test [1] (setting [7]), 103%; in test [3], 105% (inactive). For the same compound, the GFP response relative to DMSO in test [2] is 98.2% (inactive); in test [2] (setting [8]) it was 95.9%; in test [2] (setting [9]), 97.3%. Further, the GFP response, % of DMSO was 98.6% (inactive) in test [4], 102% (inactive) in test [5], 97.4% in test [5] (setting [6]) and 103% in test [5] (setting [7]).
As to `CC(C)c1nc2ccccn2c1NC1CCCCC1`, the GFP response vs DMSO in test [1] was 101% (inactive); in test [1] (setting [6]), 98.4%; in test [1] (setting [7]), 98%; in test [3], 100% (inactive). Moreover, the GFP response relative to DMSO is 97.9% (inactive) in test [2], 99.2% in test [2] (setting [8]) and 98.3% in test [2] (setting [9]). Further, the GFP response, % of DMSO in test [4] was 102% (inactive); in test [5], 101% (inactive); in test [5] (setting [6]), 103%; in test [5] (setting [7]), 101%.
For the compound `Cc1ccc(C(=O)c2nocc2C(=O)c2cccs2)cc1`, the GFP response vs DMSO was 98.7% (inactive) in test [1], 93.6% in test [1] (setting [6]), 99.8% in test [1] (setting [7]) and 95.4% (inactive) in test [3]. Besides, the GFP response relative to DMSO was 123% (inactive) in test [2], 111% in test [2] (setting [8]) and 128% in test [2] (setting [9]). Further, the GFP response, % of DMSO was 89.9% (inactive) in test [4], 80.6% (inactive) in test [5], 79.7% in test [5] (setting [6]) and 80.5% in test [5] (setting [7]).
As for `Cc1cc(C)nc(S/C=C/C(=O)c2ccccc2F)n1`, the GFP response vs DMSO in test [1] is 103% (inactive); in test [1] (setting [6]) it was 102%; in test [1] (setting [7]), 102%; in test [3], 107% (inactive). In addition, the results for the GFP response relative to DMSO in test [2], in test [2] (setting [8]) and in test [2] (setting [9]) were 120% (inactive), 119% and 123%, respectively. Moreover, the GFP response, % of DMSO in test [4] was 94.3% (inactive); in test [5], 95.2% (inactive); in test [5] (setting [6]) it was 98.1%; in test [5] (setting [7]) it was 92.3%.
